Columns and labels:
[1] = biological target: Serine protease hepsin (Homo sapiens, UniProt P05981); assay: Inhibition of recombinant human hepsin using Boc-QAR-AMC as substrate preincubated for 30 mins followed by substrate addition by fluorescence assay
[2] = biological target: Glutamate carboxypeptidase 2 (Homo sapiens, UniProt Q04609); assay: Inhibition of PSMA (unknown origin) assessed as reduction in glutamate formation using NAAG as substrate preincubated for 30 mins followed by substrate addition by Amplex red assay
[3] = Drug uptake in human PC3-ML cells expressing PSMA at 10 to 1000 nM after 4 hrs by flow cytometry; format: ADME, cell-based; settings: 1 µM
[4] = Drug uptake in human PC3-ML cells expressing hepsin/PSMA at 100 to 1000 nM after 4 hrs by flow cytometry; format: ADME, cell-based; settings: 1 µM
Outline: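 Cells seeded at 5 × 10^5 per well and grown 48 h to full adhesion. Medium then replaced with compound in RPMI 1640 with 10% FBS for 4 h (methods state final concentration 10 µg/mL). Cells washed twice with cold PBS, fixed in 4% paraformaldehyde for 10 min, and uptake read by flow cytometry.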

[5] = tested on: Tumour; assay: Drug uptake in tumor of NOD/Shi-scid/IL-2Rgamma null mouse xenografted with human PC3-ML cells expressing PSMA at 1 nmol, iv measured 24 hrs post dosing by near infrared optical imaging analysis; format: ADME, organism-based, Neoplasm; settings: in vivo
Outline: (§1)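 Six-week-old male NSG mice received 1 million tumor cells subcutaneously in the upper flank. Two weeks later, 1 nmol of the Cy7-labelled ligand in 100 uL PBS was injected via tail vein. NIR fluorescence images were taken 24 hr post injection with a small-animal imaging system.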

[6] = tested on: Tumour; assay: Drug uptake in tumor of NOD/Shi-scid/IL-2Rgamma null mouse xenografted with human PC3-ML cells expressing PSMA/HPN at 1 nmol, iv measured 24 hrs post dosing by near infrared optical imaging analysis; format: ADME, organism-based, Neoplasm; settings: in vivo; outline: as §1

Serine protease hepsin, sequence (P05981 1-162 limits assumed): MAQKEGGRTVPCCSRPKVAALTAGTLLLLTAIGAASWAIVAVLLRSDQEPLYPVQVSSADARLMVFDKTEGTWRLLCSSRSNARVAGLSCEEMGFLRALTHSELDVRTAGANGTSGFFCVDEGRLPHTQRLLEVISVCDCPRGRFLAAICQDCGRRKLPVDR
Serine protease hepsin, sequence (P05981 163-417 limits assumed): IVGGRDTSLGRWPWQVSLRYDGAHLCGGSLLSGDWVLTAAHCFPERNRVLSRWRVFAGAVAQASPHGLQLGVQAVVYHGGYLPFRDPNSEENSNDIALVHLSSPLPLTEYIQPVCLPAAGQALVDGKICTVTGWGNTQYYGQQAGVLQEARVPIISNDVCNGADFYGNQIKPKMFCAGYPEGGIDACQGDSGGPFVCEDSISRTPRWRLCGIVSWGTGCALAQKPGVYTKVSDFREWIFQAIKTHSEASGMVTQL
Glutamate carboxypeptidase 2, sequence (Q04609 whole entry): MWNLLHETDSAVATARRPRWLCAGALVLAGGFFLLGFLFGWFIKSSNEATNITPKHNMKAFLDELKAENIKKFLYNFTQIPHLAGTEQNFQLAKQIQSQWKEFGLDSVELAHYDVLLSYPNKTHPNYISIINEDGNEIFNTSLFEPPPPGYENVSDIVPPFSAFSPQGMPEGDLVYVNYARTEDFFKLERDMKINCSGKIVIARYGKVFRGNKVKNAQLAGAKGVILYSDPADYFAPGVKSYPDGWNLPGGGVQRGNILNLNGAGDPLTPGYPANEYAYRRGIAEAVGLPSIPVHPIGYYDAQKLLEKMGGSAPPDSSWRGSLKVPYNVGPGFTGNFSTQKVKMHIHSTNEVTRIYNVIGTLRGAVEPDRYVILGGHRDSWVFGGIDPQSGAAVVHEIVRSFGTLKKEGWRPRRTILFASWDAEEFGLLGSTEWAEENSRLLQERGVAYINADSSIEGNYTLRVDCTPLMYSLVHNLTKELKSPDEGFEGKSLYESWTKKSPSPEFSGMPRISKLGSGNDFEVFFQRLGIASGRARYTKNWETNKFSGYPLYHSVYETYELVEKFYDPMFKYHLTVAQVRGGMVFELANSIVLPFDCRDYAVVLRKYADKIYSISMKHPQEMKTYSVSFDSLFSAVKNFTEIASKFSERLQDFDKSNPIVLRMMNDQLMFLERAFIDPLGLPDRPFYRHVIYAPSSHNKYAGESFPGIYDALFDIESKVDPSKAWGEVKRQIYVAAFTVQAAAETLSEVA

SMILES	IC50 [1] [µM]	also measured
N=C(N)c1ccc2[nH]c(-c3ccccc3O)cc2c1	44	
CC(=O)NC(=N)c1ccc2[nH]c(-c3cc(-c4ccc(CNC(=O)[C@H](CCCCNC(=O)CCCCC[N+]5=C(/C=C/C6=CC(=C/C=C7/N(C)c8ccc(S(=O)(=O)O)cc8C7(C)C)/CCC6)C(C)(C)c6cc(S(=O)(=O)O)ccc65)NC(=O)CCCCCCC(=O)NCCCCC(NC(=O)N[C@@H](CCC(=O)O)C(=O)O)C(=O)O)cc4)ccc3O)cc2c1 (stereo partly specified)		IC50 [2]: 0.025 µM; Drug uptake [3]: Active; Drug uptake [4]: Active
N=C(N)c1ccc2[nH]c(-c3cc(-c4ccc(F)cc4)ccc3O)cc2c1	5.9	
CC(C)(C)OC(=O)NCc1ccc(-c2ccc(O)c(-c3cc4cc(C(=N)N)ccc4[nH]3)c2)cc1	11	
COc1ccc(-c2ccc(O)c(-c3cc4cc(C(=N)N)ccc4[nH]3)c2)cc1	7.3	
N=C(N)c1ccc2[nH]c(-c3cc(-c4ccccc4)ccc3O)cc2c1	8.9	
N=C(N)c1ccc2[nH]c(-c3cc(-c4ccc(C(F)(F)F)cc4)ccc3O)cc2c1	14	
N=C(N)c1ccc2[nH]c(-c3cc(-c4ccc(Cl)cc4)ccc3O)cc2c1	23	
N=C(N)c1ccc2[nH]c(-c3cc(-c4cccs4)ccc3O)cc2c1	70	
CN1/C(=C/C=C2C=C(/C=C/C3=[N+](CCCCCC(=O)NCCCC[C@H](NC(=O)CCCCCCC(=O)NCCCCC(NC(=O)N[C@@H](CCC(=O)O)C(=O)O)C(=O)O)C(=O)NCc4ccc(-c5ccc(O)c(-c6cc7cc(C(=N)N)ccc7[nH]6)c5)cc4)c4ccc(S(=O)(=O)O)cc4C3(C)C)CCC/2)C(C)(C)c2cc(S(=O)(=O)O)ccc21 (stereo partly specified)		Drug uptake [3]: Active; Drug uptake [4]: Active; Drug uptake [5]: Not Active; Drug uptake [6]: Active
N=C(N)c1ccc2[nH]c(-c3cc(-c4ccc(CN)cc4)ccc3O)cc2c1	9.3	

Source: ChEMBL document CHEMBL3826925, “Design, synthesis and biological evaluation of PSMA/hepsin-targeted heterobivalent ligands” (Eur J Med Chem, 2016)
